Test results as given in ChEMBL document CHEMBL1147450, “N2-benzyl-N1-(1-(1-naphthyl)ethyl)-3-phenylpropane-1,2-diamines and conformationally restrained indole analogues: development of calindol as a new calcimimetic acting at the calcium sensing receptor” (Bioorg Med Chem Lett, 2004).

What follows are compounds tested against T1, Extracellular calcium-sensing receptor (Homo sapiens, UniProt P41180) (assay: Ability to stimulate [3H]inositol phosphates accumulation in HEK293 cells expressing the human calcium sensing receptor (CaSR) at 2 mM [Ca2+]).
T1 sequence (P41180 whole entry): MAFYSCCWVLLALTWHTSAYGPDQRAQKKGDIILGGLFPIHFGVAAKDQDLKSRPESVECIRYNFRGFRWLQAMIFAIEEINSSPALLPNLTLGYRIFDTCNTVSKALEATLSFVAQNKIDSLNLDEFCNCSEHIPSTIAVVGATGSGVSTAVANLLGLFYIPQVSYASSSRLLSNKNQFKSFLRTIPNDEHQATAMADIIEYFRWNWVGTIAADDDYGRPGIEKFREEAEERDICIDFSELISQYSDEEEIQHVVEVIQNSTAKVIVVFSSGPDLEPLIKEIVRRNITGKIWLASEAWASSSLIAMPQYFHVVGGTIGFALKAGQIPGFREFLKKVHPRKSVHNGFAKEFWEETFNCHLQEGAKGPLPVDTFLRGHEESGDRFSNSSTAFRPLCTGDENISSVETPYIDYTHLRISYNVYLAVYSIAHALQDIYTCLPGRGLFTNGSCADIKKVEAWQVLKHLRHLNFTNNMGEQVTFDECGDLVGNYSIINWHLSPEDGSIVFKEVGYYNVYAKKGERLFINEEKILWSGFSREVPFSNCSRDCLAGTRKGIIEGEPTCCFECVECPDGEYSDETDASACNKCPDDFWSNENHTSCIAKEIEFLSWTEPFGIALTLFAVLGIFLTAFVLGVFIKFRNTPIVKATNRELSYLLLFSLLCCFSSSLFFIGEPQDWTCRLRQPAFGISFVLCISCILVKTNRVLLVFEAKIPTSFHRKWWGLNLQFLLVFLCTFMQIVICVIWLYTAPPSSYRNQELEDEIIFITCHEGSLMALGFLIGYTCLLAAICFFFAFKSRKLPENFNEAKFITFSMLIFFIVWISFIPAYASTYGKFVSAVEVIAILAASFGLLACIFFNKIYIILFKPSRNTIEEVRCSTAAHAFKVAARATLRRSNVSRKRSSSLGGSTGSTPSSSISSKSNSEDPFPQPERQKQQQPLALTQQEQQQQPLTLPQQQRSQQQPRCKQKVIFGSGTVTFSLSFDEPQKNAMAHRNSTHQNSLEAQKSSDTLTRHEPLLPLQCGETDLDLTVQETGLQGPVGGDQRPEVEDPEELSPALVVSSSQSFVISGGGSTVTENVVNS
Format: functional, cell-based
How it was run: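 HEK293 cells transiently expressing human CaSR, prelabelled with myo-[3H]inositol. Increasing drug concentrations were applied in the presence of 2 mM extracellular Ca2+. [3H]IP accumulation is expressed as % of the 10 mM Ca2+ response, and EC50 and maximal stimulation come from the dose-response curve. Three to five independent experiments in triplicate.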

Structure (SMILES)	EC50 [nM]
C[C@@H](NCc1cc2ccccc2[nH]1)c1cccc2ccccc12	310

Each compound was assayed against T2, Extracellular calcium-sensing receptor (Rattus norvegicus) (UniProt P48442) (assay: Maximal stimulation of [3H]-inositol phosphates production in CHO cells expressing rat Calcium sensing receptor (CaSR) at 10 mM [Ca2+]).
T2 sequence (whole entry): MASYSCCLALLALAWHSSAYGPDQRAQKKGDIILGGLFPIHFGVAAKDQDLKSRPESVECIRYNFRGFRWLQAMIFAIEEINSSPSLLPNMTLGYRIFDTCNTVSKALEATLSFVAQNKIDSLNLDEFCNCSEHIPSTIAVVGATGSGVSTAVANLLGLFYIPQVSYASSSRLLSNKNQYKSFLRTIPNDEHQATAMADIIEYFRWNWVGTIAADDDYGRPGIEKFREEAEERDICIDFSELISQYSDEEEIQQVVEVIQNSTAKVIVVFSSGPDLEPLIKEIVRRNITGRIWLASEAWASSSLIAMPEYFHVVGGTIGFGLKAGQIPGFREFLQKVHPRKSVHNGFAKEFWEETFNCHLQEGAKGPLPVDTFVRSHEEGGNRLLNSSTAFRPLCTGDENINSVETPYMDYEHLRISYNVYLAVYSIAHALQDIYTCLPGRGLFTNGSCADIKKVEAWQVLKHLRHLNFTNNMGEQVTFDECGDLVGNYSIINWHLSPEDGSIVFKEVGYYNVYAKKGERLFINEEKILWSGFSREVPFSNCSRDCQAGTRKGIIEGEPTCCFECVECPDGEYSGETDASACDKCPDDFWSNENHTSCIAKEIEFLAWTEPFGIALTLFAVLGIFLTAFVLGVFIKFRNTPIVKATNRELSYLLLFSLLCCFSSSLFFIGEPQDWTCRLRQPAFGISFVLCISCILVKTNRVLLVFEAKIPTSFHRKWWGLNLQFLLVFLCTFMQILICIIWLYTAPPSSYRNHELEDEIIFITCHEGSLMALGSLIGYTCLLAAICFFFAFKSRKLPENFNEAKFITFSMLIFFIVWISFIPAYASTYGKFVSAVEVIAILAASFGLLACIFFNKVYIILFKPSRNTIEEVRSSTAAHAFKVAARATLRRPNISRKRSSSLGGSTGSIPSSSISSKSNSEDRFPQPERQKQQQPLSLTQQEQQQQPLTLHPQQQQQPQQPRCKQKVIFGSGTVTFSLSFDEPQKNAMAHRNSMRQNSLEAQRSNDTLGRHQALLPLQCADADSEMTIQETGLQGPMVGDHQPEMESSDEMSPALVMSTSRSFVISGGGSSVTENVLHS
Format: functional, cell-based
How it was run: (§1)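 CHO cells stably transfected with rat brain CaSR, grown in basal Ham's F-12 (0.3 mM Ca2+, 0.6 mM Mg2+), prelabelled overnight with 0.5 µCi/mL myo-[3H]inositol. Drugs were made as 10 mM ethanol stocks, diluted in basal medium, and incubated at 37 °C with 2 mM extracellular Ca2+. Read-out is [3H]IP accumulation as % of the 10 mM Ca2+ maximal response. Two to five independent experiments in triplicate, mean ± SEM.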

Structure (SMILES)	Accumulation [%]
COc1ccc(CNC(CNC(C)c2cccc3ccccc23)Cc2ccccc2)cc1 (centres undefined)	80
CC(NCc1cc2ccccc2[nH]1)c1cccc2ccccc12 (racemic)	103
COc1cc2cc(CNC(C)c3cccc4ccccc34)[nH]c2cc1OC (centres undefined)	34
CC(NCC(Cc1ccccc1)NCc1cccc(Cl)c1)c1cccc2ccccc12 (centres undefined)	78
C[C@H](NCc1cc2ccccc2[nH]1)c1cccc2ccccc12	32
COc1ccc(S(=O)(=O)n2c(CNC(C)c3cccc4ccccc34)cc3ccccc32)cc1OC (centres undefined)	54
CC(NCC(Cc1ccccc1)NCc1ccc(F)cc1)c1cccc2ccccc12 (centres undefined)	95
CC(NCC(Cc1ccccc1)NCc1ccccc1)c1cccc2ccccc12 (centres undefined)	80
CC(NC(=O)c1cc2ccccc2[nH]1)c1cccc2ccccc12 (centres undefined)	2
CC(NCc1cc2cc(F)ccc2[nH]1)c1cccc2ccccc12 (centres undefined)	87
CC(NCC(Cc1ccccc1)NCc1ccccc1Cl)c1cccc2ccccc12 (centres undefined)	98
C[C@@H](NCc1cc2ccccc2[nH]1)c1cccc2ccccc12	117
CC(NCc1cc2cc(Cl)ccc2[nH]1)c1cccc2ccccc12 (centres undefined)	60
COc1ccc2[nH]c(CNC(C)c3cccc4ccccc34)cc2c1 (centres undefined)	55
CC(NCc1cc2ccccc2n1C)c1cccc2ccccc12 (centres undefined)	79
COc1ccc(CNC(CNC(C)c2cccc3ccccc23)Cc2ccccc2)cc1OC (centres undefined)	74

The compounds below were run against T3, Extracellular calcium-sensing receptor (Rattus norvegicus, UniProt P48442) (assay: Ability to stimulate [3H]inositol phosphates accumulation in CHO cells expressing rat Calcium sensing receptor (CaSR) at 2 mM [Ca2+]).
T3 sequence (P48442 whole entry): T2 sequence (whole entry)
Format: functional, cell-based
How it was run: as §1

Structure (SMILES)	EC50 [nM]
CC(NCc1cc2ccccc2[nH]1)c1cccc2ccccc12 (racemic)	1300
C[C@@H](NCc1cc2ccccc2[nH]1)c1cccc2ccccc12	1000
